Compounds with a hit are over-represented: about 1% of the library has one in this group of screens.
RAD54 branch: inhibitors of human RAD54 branch migration | RAD54 Holliday junction branch migration, FAM/BHQ fluorescence | AID 602329 | 360,000 compounds, 0.14% hits | Q92698 | inhibition, % at 10.4 µM;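 active = mean normalized replicate activity at least 40 and at least half of replicates scoring 40 or more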;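 also: inhibitors cause a drop in the FAM fluorescence signal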
ERp5 inh: inhibitors of human ERp5; ERp5 insulin aggregation, absorbance 650 nm, 90 min; inhibition, % at 9.99 µM; 350,000 compounds, 0.05% hits;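 active = mean replicate inhibition above about 25%, with every replicate also reaching it, limit read from the data, passing the limit was not always enough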
Target sequence (Q15084 whole entry, looked up): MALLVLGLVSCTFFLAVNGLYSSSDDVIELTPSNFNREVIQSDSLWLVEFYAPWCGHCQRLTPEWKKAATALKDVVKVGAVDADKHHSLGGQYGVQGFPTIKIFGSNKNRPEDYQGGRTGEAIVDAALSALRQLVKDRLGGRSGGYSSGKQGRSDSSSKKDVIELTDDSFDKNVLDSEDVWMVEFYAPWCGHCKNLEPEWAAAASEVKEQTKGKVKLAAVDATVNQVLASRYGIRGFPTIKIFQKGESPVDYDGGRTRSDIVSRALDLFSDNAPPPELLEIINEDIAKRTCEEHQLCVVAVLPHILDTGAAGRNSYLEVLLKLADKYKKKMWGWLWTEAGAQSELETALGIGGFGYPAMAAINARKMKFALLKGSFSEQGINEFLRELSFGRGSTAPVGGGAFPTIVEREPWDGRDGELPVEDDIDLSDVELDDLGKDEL
CAL PDZ FP-1: inhibitors of human CAL PDZ peptide binding. 330,000 compounds, 0.02% hits. purified CAL PDZ, TMR-peptide fluorescence polarization, 1 h. inhibition, % at 20 µM. AID 504414;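 active = highest replicate inhibition of at least 40%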
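Assay system – tagged CAL PDZ protein CerCALP, purified · Timing – 1 h at RT · Compound – single point, 20 µM · Measured by – fluorescence polarization from S- and P-plane intensities, G-factor corrected · Evaluation – inhibition from polarization loss · Probe or stimulus – TMR reporter peptide T*-PRC34 · Buffer or medium – pH 7.4 phosphate-saline buffer, reducing agent, detergent, IgG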
PDI turbidity: inhibitors of human protein disulfide isomerase | P07237 | PDI insulin aggregation turbidity, A650, 90 min | inhibition, % at 10 µM | 350,000 compounds, 0.052% hits | AID 588391;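 active = mean inhibition across replicates of 30% or more, whatever share of single replicates reach that level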
CAL PDZ FP-2: blocks peptide binding to the human CAL PDZ domain; AID 602252; inhibition, % at 24.9 µM; purified CAL PDZ, TMR-peptide fluorescence polarization, 1 h; Q9HD26; 300,000 compounds, 0.92% hits;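 active = mean inhibition of at least 30% with at least half of replicates also reaching 30%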
RAD52 anneal inh: inhibitors of human RAD52 DNA annealing. recombinant RAD52 DNA annealing, FRET fluorescence. inhibition, % at 18.7 µM. P43351. 360,000 compounds, 0.46% hits;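 active = every replicate showing at least 50% inhibition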
Of the large screens only hits and unclear results are named; the others gave an inactive call.

Cc1c(CCOC(=O)C23CC4CC(CC(C)(C4)C2)C3)sc[n+]1CC(=O)c1ccccc1	none
Cc1c(CCOC(=O)CC23CC4CC(CC(C)(C4)C2)C3)sc[n+]1CC(=O)c1ccccc1	RAD52 anneal inh 62.4 (no result: RAD54 branch, CAL PDZ FP-2)
CC(=O)N(C)C[C@@H]1Oc2cc(/C=C/c3ccccc3)ccc2S(=O)(=O)N([C@@H](C)CO)C[C@H]1C	none (no result: CAL PDZ FP-1, PDI turbidity, CAL PDZ FP-2)
C[C@@H]1CN([C@@H](C)CO)C(=O)c2cc(NC(=O)c3ccncc3)ccc2O[C@@H](C)CCCCO[C@H]1CN(C)Cc1ccncc1	none (no result: CAL PDZ FP-1, PDI turbidity, CAL PDZ FP-2)
Cc1c(NC(=O)c2cc(-c3ccccc3)on2)c(=O)n(-c2ccccc2)n1C	none
C[C@H](CO)N1C[C@H](C)[C@H](CN(C)Cc2ccncc2)OCCCC[C@H](C)Oc2ccc(NC(=O)c3ccncc3)cc2C1=O	none (no result: CAL PDZ FP-1, PDI turbidity, CAL PDZ FP-2)
COc1ccc(CN(CCC(c2ccccc2)c2ccc(OC(C)C)cc2)C(=O)CCl)cc1OC (centres undefined)	PDI turbidity 86 (no result: ERp5 inh, RAD52 anneal inh)
Cc1ccc(NC(=S)NC(=O)C2CC2)cc1Cl	CAL PDZ FP-2 51.8
CC(C)C(=O)Nc1nnc(S(=O)(=O)N(C)c2ccc(Cl)cc2)s1	CAL PDZ FP-2 44.9 (no result: CAL PDZ FP-1)
COc1ccc(NS(=O)(=O)c2ccc(O)c(C(=O)OCC(=O)N3CCCCC3)c2)cc1	CAL PDZ FP-2 39.2
O=C1C=C(c2ccccc2)OC(c2ccccc2)O1 (centres undefined)	CAL PDZ FP-2 47
CC(=O)c1ccc(-c2cnc3c(NC=O)cc(-c4ccc(S(C)(=O)=O)cc4)cn23)cc1	none (no result: CAL PDZ FP-1, CAL PDZ FP-2)
C[C@H](CO)N1C[C@H](C)[C@H](CN(C)Cc2ccc(C(=O)O)cc2)OCCCC[C@H](C)Oc2ccc(NC(=O)c3ccncc3)cc2C1=O	RAD52 anneal inh 101 (no result: CAL PDZ FP-1, PDI turbidity, CAL PDZ FP-2)
Cn1cc(CN2CCCC(CO)(Cc3cccc(Cl)c3)C2)cn1 (centres undefined)	none
Cc1cn(C(C)C)c(=O)n(-c2ccccc2)c1=O	CAL PDZ FP-2 32.8 (no result: CAL PDZ FP-1)
C[C@@H]1CCCCO[C@@H](CN(C)Cc2ccc(C(=O)O)cc2)[C@@H](C)CN([C@@H](C)CO)C(=O)c2cc(NC(=O)c3ccncc3)ccc2O1	RAD52 anneal inh 105 (no result: CAL PDZ FP-1, PDI turbidity, CAL PDZ FP-2)
O=c1cc(NCc2ccccc2)nc2ccccn12	none (no result: RAD54 branch)
Clc1ccc2nc3ccccn3c2c1	CAL PDZ FP-2 53 (no result: ERp5 inh, RAD52 anneal inh)
CCOCCCNC(=O)c1cc2c(-c3ccc(Cl)cc3)nn(C)c2s1	none
O=C(Nc1cccnc1)c1cc(-c2ccc(Br)cc2)on1	none (no result: CAL PDZ FP-2)
COc1ccc(CN(C)C[C@@H]2Oc3ccc(NC(=O)CCN4CCOCC4)cc3CC(=O)N([C@@H](C)CO)C[C@@H]2C)cc1	none (no result: CAL PDZ FP-1, PDI turbidity, CAL PDZ FP-2)
COC(=O)CSc1nc(C)cc(C)c1C#N	none (no result: RAD54 branch)
O=C(/C=C/c1cccc([N+](=O)[O-])c1)NCCSCc1cccc(Cl)c1	CAL PDZ FP-2 51.7 (no result: ERp5 inh, RAD52 anneal inh)
Cc1cccc(-c2cc3nc(C)cc(NCCCN(C)C)n3n2)c1	none (no result: ERp5 inh, RAD52 anneal inh)
Cc1cc(NC(=O)CSc2nnc3ccccn23)no1	CAL PDZ FP-2 78.4 (no result: RAD54 branch)
O=C(Nc1cccc(O)c1)c1cc(-c2ccc3c(c2)OCO3)on1	CAL PDZ FP-2 60.3
Nc1ccc(-c2c3ccc(=O)cc-3oc3cc(O)ccc23)cc1C(=O)O	CAL PDZ FP-2 41.0 (no result: RAD54 branch)
O=C(/C=C/c1cccc([N+](=O)[O-])c1)NCc1ccccc1	none (no result: RAD54 branch)
Cc1cccc2nc3ccccc3cc12	none (no result: CAL PDZ FP-2)
O=c1cc(Cl)nc2ccccn12	CAL PDZ FP-2 38
N=c1c(C(=O)NCCN2CCOCC2)cc2c(=O)n3ccccc3nc2n1Cc1ccc(F)cc1	none (no result: CAL PDZ FP-2)
O=C(NC1CCCC1)[C@H]1N[C@H]2c3ccc(-c4cccc(F)c4)c(=O)n3C[C@H]2[C@@H]1CO	RAD52 anneal inh 58 (no result: RAD54 branch, CAL PDZ FP-1, PDI turbidity, CAL PDZ FP-2)
O=C1NC(=O)N(Cc2ccccc2)CC1Br (centres undefined)	CAL PDZ FP-2 31
C[C@@H]1CN([C@@H](C)CO)C(=O)c2cc(NC(=O)c3ccncc3)ccc2O[C@@H](C)CCCCO[C@H]1CN(C)Cc1ccc(C(=O)O)cc1	RAD52 anneal inh 96 (no result: CAL PDZ FP-1, PDI turbidity, CAL PDZ FP-2)
COc1ccccc1CN1CCNC(=O)C1CC(=O)NCc1c(C)n[nH]c1C (centres undefined)	CAL PDZ FP-2 51 (no result: RAD54 branch, CAL PDZ FP-1)
Cc1c(NC(=O)c2cc(-c3ccc(O)cc3)on2)c(=O)n(-c2ccccc2)n1C	CAL PDZ FP-2 34.9
O=C(COc1ccc(F)cc1Br)N1CCN(S(=O)(=O)/C=C/c2ccccc2)CC1	CAL PDZ FP-2 54
Cc1cccc(S(=O)(=O)N(C)C[C@@H]2OCc3ccccc3-c3c(n(C)c4ccccc34)C(=O)N([C@@H](C)CO)C[C@@H]2C)c1	none (no result: CAL PDZ FP-1, PDI turbidity, CAL PDZ FP-2)

Assay outcomes deposited in PubChem BioAssay by Broad Institute.
